Source: ChEMBL document CHEMBL1687745 (Antimicrob Agents Chemother, 2009)
Converted amounts (≈) assume the structure as drawn. The source made the active and inactive calls. No cut-off for these calls is given here.

Legend:
Bacillus anthracis [1] = assay: Antimicrobial activity against Bacillus anthracis Sterne spores by broth microdilution method; assay type: functional
Bacillus anthracis [2] = assay: Antimicrobial activity against Bacillus anthracis Sterne vegetative cells by broth microdilution method; assay type: functional
Bacillus subtilis [3] = assay: Inhibition of DNA synthesis in Bacillus subtilis BD54 at 5 X MIC by [3H]thymidine incorporation assay; assay type: functional, organism-based
Outline: (§1)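 Precursors were [methyl-3H]thymidine (DNA), [5-3H]uridine (RNA), L-[4,5-3H]leucine (protein) and N-acetyl-D-[1-3H]glucosamine (cell wall). Samples taken over time, precipitated with equal volume of ice-cold 20% TCA, filtered on glass fibre, and counted. cpm plotted against time.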

Bacillus subtilis [4] = assay: Inhibition of RNA synthesis in Bacillus subtilis BD54 at 5 X MIC by [5-3H]uridine incorporation assay; assay type: functional; outline: as §1
Bacillus subtilis [5] = assay: Inhibition of protein synthesis in Bacillus subtilis BD54 at 5 X MIC by L-[4,5-3H]leucine incorporation assay; assay type: functional, organism-based; outline: as §1
Bacillus subtilis [6] = assay: Inhibition of cell wall synthesis in Bacillus subtilis BD54 at 5 X MIC by N-acetyl-D-[1-3H] glucosamine incorporation assay; assay type: functional; outline: as §1

Structure (SMILES) | MIC (Bacillus anthracis [1]) | MIC (Bacillus anthracis [2]) | other results
N=C(N)N/N=C/c1ccc2cc(-c3ccc(/C=N/N=C(N)N)cc3)sc2c1 | 4.5 µg/mL (≈ 11.9 µM) | 18 µg/mL (≈ 47.6 µM) | –
c1cc(-c2nc3cc(-c4nc5ccc(C6=NCCN6)cc5[nH]4)ccc3[nH]2)ccc1C1=NCCN1 | 1.4 µg/mL (≈ 3.14 µM) | 22.3 µg/mL (≈ 49.9 µM) | –
N=C(N)c1ccc2[nH]c(/C=C/c3nc4cc(C(=N)N)ccc4[nH]3)nc2c1 | > 17 µg/mL | > 17 µg/mL | –
C(=C\c1cc2ccc(C3=NCCN3)cc2o1)/c1cc2ccc(C3=NCCN3)cc2o1 | 19 µg/mL (≈ 47.9 µM) | 19 µg/mL (≈ 47.9 µM) | –
N=C(N)c1ccc(/C=C/c2cc3ccc(C(=N)N)cc3[nH]2)cc1 | 7.5 µg/mL (≈ 24.7 µM) | 15 µg/mL (≈ 49.4 µM) | –
N=C(N)c1ccc(-c2[nH]c3cc(C(=N)N)ccc3c2-c2ccccc2)cc1 | 9 µg/mL (≈ 25.5 µM) | 17 µg/mL (≈ 48.1 µM) | –
CO[C@H]1/C=C/O[C@@]2(C)Oc3c(C)c(O)c4c(O)c(c(/C=N/N5CCN(C)CC5)c(O)c4c3C2=O)NC(=O)/C(C)=C\C=C\[C@H](C)[C@H](O)[C@@H](C)[C@@H](O)[C@@H](C)[C@H](OC(C)=O)[C@@H]1C | – | – | inhibition (Bacillus subtilis [3]): Active; inhibition (Bacillus subtilis [4]): Active; inhibition (Bacillus subtilis [5]): Active; inhibition (Bacillus subtilis [6]): Active
N=C(N)c1ccc2oc(/C=C/C=C/C=C/c3cc4cc(C(=N)N)ccc4o3)cc2c1 | 2.3 µg/mL (≈ 5.8 µM) | 9.4 µg/mL (≈ 23.7 µM) | –
Nc1ccc(C2=Cc3ccc(N)cc3S2(=O)=O)cc1 | > 11 µg/mL | > 11 µg/mL | –
Cc1c(/C=C/c2cc3cc(C(=N)N)ccc3o2)oc2cc(C(=N)N)ccc12 | > 17 µg/mL | > 17 µg/mL | –
c1cc(-c2cc3ccc(C4=NCCN4)cc3s2)ccc1C1=NCCN1 | > 17 µg/mL | > 17 µg/mL | –
N=C(N)c1ccc2[nH]c(/C=C/c3cc4ccc(C(=N)N)cc4o3)cc2c1 | 8 µg/mL (≈ 23.3 µM) | > 17 µg/mL | –
N=C(N)c1ccc(-c2ccc(-c3ccc(C(=N)N)cc3)s2)cc1 | 16 µg/mL (≈ 49.9 µM) | > 16 µg/mL | –
O=C(Nc1ccc(C2=NCCN2)cc1)c1cc2ccc(C3=NCCN3)cc2[nH]1 | 8.9 µg/mL (≈ 23.9 µM) | 17.8 µg/mL (≈ 47.8 µM) | –
C(=C\c1cc2cc(C3=NCCN3)ccc2o1)/c1cc2cc(C3=NCCN3)ccc2[nH]1 | 19 µg/mL (≈ 48 µM) | > 19 µg/mL | –
N/C(=N\O)c1ccc2oc(/C=C/c3cc4cc(/C(N)=N/O)ccc4o3)cc2c1 | > 23 µg/mL | > 23 µg/mL | –
O=C(Nc1ccc(C2=NCCN2)cc1)c1cc2ccc(C3=NCCN3)cc2o1 | > 18 µg/mL | > 18 µg/mL | –
c1cc(-c2[nH]c3cc(C4=NCCN4)ccc3c2-c2cc3ccc(C4=NCCN4)cc3[nH]2)ccc1C1=NCCN1 | 24.9 µg/mL (≈ 48.6 µM) | 24.9 µg/mL (≈ 48.6 µM) | –
c1cc(-c2cc3cc(C4=NCCN4)ccc3s2)ccc1C1=NCCN1 | > 17 µg/mL | > 17 µg/mL | –
O=C(Nc1ccc(C2=NCCN2)cc1)c1cc2cc(C3=NCCN3)ccc2o1 | 18 µg/mL (≈ 48.2 µM) | > 18 µg/mL | –
C(=C\c1cc2ccc(C3=NCCN3)cc2[nH]1)/c1ccc(Oc2ccc(C3=NCCN3)cc2)cc1 | 2.6 µg/mL (≈ 5.81 µM) | 2.6 µg/mL (≈ 5.81 µM) | –

Structure (SMILES) | MIC (Bacillus anthracis [1]) | MIC (Bacillus anthracis [2]) | other results
C(/C=C/c1cc2cc(C3=NCCN3)ccc2o1)=C\c1cc2cc(C3=NCCN3)ccc2o1 | 9.9 µg/mL (≈ 23.4 µM) | 19.8 µg/mL (≈ 46.9 µM) | –
c1cc2cc(-c3cc4ccc(C5=NCCN5)cc4[nH]3)[nH]c2cc1C1=NCCN1 | 0.6 µg/mL (≈ 1.63 µM) | 1.1 µg/mL (≈ 2.99 µM) | –
Cc1c(/C=C/c2oc3ccc(C(=N)N)cc3c2C)oc2cc(C(=N)N)ccc12 | > 18 µg/mL | > 18 µg/mL | –
N=C(N)c1ccc(-c2cc3cc(C(=N)N)ccc3s2)cc1 | > 15 µg/mL | > 15 µg/mL | –
N=C(N)c1ccc2oc(/C=C/c3cc4cc(C(=N)N)ccc4s3)cc2c1 | 8.7 µg/mL (≈ 24.1 µM) | 17 µg/mL (≈ 47.2 µM) | –
C(=C\c1nc2ccccc2[nH]1)/c1nc2ccccc2[nH]1 | > 10 µg/mL | > 10 µg/mL | –
C(=C\c1cc2ccc(C3=NCCN3)cc2o1)/c1cc2cc(C3=NCCN3)ccc2[nH]1 | 19 µg/mL (≈ 48 µM) | > 19 µg/mL | –
Cc1cc2nc(/C=C/c3nc4cc(C)c(C)cc4[nH]3)[nH]c2cc1C | > 13 µg/mL | > 13 µg/mL | –
N=C(N)c1ccc2oc(/C=C/C=C/c3cc4cc(C(=N)N)ccc4o3)cc2c1 | 2.2 µg/mL (≈ 5.94 µM) | 18 µg/mL (≈ 48.6 µM) | –
N=C(N)c1ccc2oc(/C=C/c3cc4ccc(C(=N)N)cc4o3)cc2c1 | > 17 µg/mL | > 17 µg/mL | –
c1cc(-c2cc3ccc(C4=NCCN4)cc3[nH]2)ccc1C1=NCCN1 | > 16 µg/mL | > 16 µg/mL | –
C(=C\c1cc2cc(C3=NCCN3)ccc2o1)/c1ccc(C2=NCCN2)cc1 | 17.2 µg/mL (≈ 48.3 µM) | 17.2 µg/mL (≈ 48.3 µM) | –
O=C(N[C@H](CO)[C@H](O)c1ccc([N+](=O)[O-])cc1)C(Cl)Cl | – | – | inhibition (Bacillus subtilis [3]): Active; inhibition (Bacillus subtilis [4]): Active; inhibition (Bacillus subtilis [5]): Active; inhibition (Bacillus subtilis [6]): Active
N=C(N)c1ccc(/C=C/c2cc3cc(C(=N)N)ccc3[nH]2)cc1 | 15 µg/mL (≈ 49.4 µM) | > 15 µg/mL | –
CN[C@H](CC(C)C)C(=O)N[C@H]1C(=O)N[C@@H](CC(N)=O)C(=O)N[C@H]2C(=O)N[C@H]3C(=O)N[C@H](C(=O)N[C@H](C(=O)O)c4cc(O)cc(O)c4-c4cc3ccc4O)[C@H](O)c3ccc(c(Cl)c3)Oc3cc2cc(c3O[C@@H]2O[C@H](CO)[C@@H](O)[C@H](O)[C@H]2O[C@H]2C[C@](C)(N)[C@H](O)[C@H](C)O2)Oc2ccc(cc2Cl)[C@H]1O | – | – | inhibition (Bacillus subtilis [3]): Active; inhibition (Bacillus subtilis [4]): Active; inhibition (Bacillus subtilis [5]): Active; inhibition (Bacillus subtilis [6]): Active
N=C(N)c1ccc2cc(/C=C/c3cc4ccc(C(=N)N)cc4o3)[nH]c2c1 | 2.1 µg/mL (≈ 6.12 µM) | 4.2 µg/mL (≈ 12.2 µM) | –
OCCn1c(/C=C/c2nc3ccccc3[nH]2)nc2ccccc21 | > 12 µg/mL | > 12 µg/mL | –
N=C(N)c1ccc(/C=C/c2cc3cc(C(=N)N)ccc3o2)cc1 | > 15 µg/mL | > 15 µg/mL | –
N=C(N)c1ccc(-n2cc3cc(C(=N)N)ccc3n2)cc1 | > 14 µg/mL | > 14 µg/mL | –
N=C(N)c1ccc2cc(C(=N)N)[nH]c2c1 | > 11 µg/mL | > 11 µg/mL | –
C(=C\c1cc2cc(C3=NCCN3)ccc2s1)/c1ccc(C2=NCCN2)cc1 | 17.8 µg/mL (≈ 47.8 µM) | 17.8 µg/mL (≈ 47.8 µM) | –

Structure (SMILES) | MIC (Bacillus anthracis [1]) | MIC (Bacillus anthracis [2]) | other results
C(/C=C/c1cc2cc(C3=NCCN3)ccc2o1)=C\c1ccc(C2=NCCN2)cc1 | 18.2 µg/mL (≈ 47.6 µM) | 18.2 µg/mL (≈ 47.6 µM) | –
N=C(N)c1ccc2cc(/C=C/c3cc4ccc(C(=N)N)cc4o3)oc2c1 | 8.3 µg/mL (≈ 24.1 µM) | 17 µg/mL (≈ 49.4 µM) | –
C(=C\c1cc2cc(C3=NCCN3)ccc2o1)/c1cc2cc(C3=NCCN3)ccc2o1 | > 19 µg/mL | > 19 µg/mL | –
C(=C\c1cc2ccc(C3=NCCN3)cc2[nH]1)/c1ccc(C2=NCCN2)cc1 | 8.6 µg/mL (≈ 24.2 µM) | > 17 µg/mL | –
N=C(N)Nc1ccc(-c2cc3cc(NC(=N)N)ccc3s2)cc1 | 15.9 µg/mL (≈ 49 µM) | > 16 µg/mL | –
C(=C\c1cc2ccc(C3=NCCN3)cc2o1)/c1cc2ccc(C3=NCCN3)cc2[nH]1 | 4.7 µg/mL (≈ 11.9 µM) | 19 µg/mL (≈ 48 µM) | –
Cc1cc(N)c2cc(NC(=O)Nc3ccc4nc(C)cc(N)c4c3)ccc2n1 [AMINOQUINURIDE] | 4.5 µg/mL (≈ 12.1 µM) | 17.8 µg/mL (≈ 47.8 µM) | –
N=C(N)c1ccc(-n2nc3ccc(C(=N)N)cc3n2)cc1 | > 14 µg/mL | > 14 µg/mL | –
N=C(N)c1ccc(/C=C/C=C/c2cc3cc(C(=N)N)ccc3o2)cc1 | 8.1 µg/mL (≈ 24.5 µM) | 16.1 µg/mL (≈ 48.7 µM) | –
N=C(N)c1ccc2oc(CCc3cc4cc(C(=N)N)ccc4o3)cc2c1 | > 17 µg/mL | > 17 µg/mL | –
C(=C\c1cc2cc(C3=NCCN3)ccc2[nH]1)/c1ccc(C2=NCCN2)cc1 | > 17 µg/mL | > 17 µg/mL | –
N=C(N)c1ccc(-c2cc(-c3ccc(C(=N)N)cc3)on2)cc1 | > 15 µg/mL | > 15 µg/mL | –
N=C(N)c1ccc(-c2cc3ccc(C(=N)N)cc3s2)cc1 | > 19 µg/mL | > 19 µg/mL | –
N=C(N)c1ccc(Oc2ccc(-c3cc4ccc(C(=N)N)cc4[nH]3)cc2)cc1 | 4 µg/mL (≈ 10.8 µM) | 4 µg/mL (≈ 10.8 µM) | –
N=C(N)c1ccc(NC(=O)c2cc3ccc(C(=N)N)cc3o2)cc1 | > 16 µg/mL | > 16 µg/mL | –
C(=C\c1cc2ccc(C3=NCCN3)cc2[nH]1)/c1ccc2cc(C3=NCCN3)[nH]c2c1 | 9.3 µg/mL (≈ 23.6 µM) | 18.7 µg/mL (≈ 47.4 µM) | –
N=C(N)c1ccc(-c2nc3cc(C(=N)N)ccc3[nH]2)cc1 | > 14 µg/mL | > 14 µg/mL | –
N=C(N)c1ccc2oc(CCc3cc4ccc(C(=N)N)cc4[nH]3)cc2c1 | 8.4 µg/mL (≈ 24.3 µM) | 8.4 µg/mL (≈ 24.3 µM) | –
N=C(N)c1ccc(-c2[nH]c3cc(C(=N)N)ccc3c2N)cc1 | > 15 µg/mL | > 15 µg/mL | –
